Tests used:
[1] = target: Serine/threonine-protein kinase 24 (Homo sapiens) (UniProt Q9Y6E0); assay: Binding affinity to wild-type human partial length MST3 (A30 to S311 residues) expressed in Escherichia coli BL21 at 1 uM by Kinomescan method relative to control
[2] = test system: Tyrosine-protein kinase ABL1 (Homo sapiens), P00519 [F317L]; assay: Binding affinity to human phosphorylated ABL1 F317L mutant (S229 to K512 residues) expressed in HEK293 cells at 1 uM by Kinomescan method relative to control; type: cell-based
[3] = target: Mitogen-activated protein kinase 3 (Homo sapiens) (UniProt P27361); assay: Binding affinity to wild-type human full length ERK1 (M1 to P379 residues) expressed in Escherichia coli BL21 at 1 uM by Kinomescan method relative to control
In short: (§1)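 Run as one kinome-wide competition binding panel with each compound at a single fixed concentration. Results were plotted as a kinome-wide selectivity map.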

[4] = target: Interferon-induced, double-stranded RNA-activated protein kinase (Homo sapiens) (UniProt P19525); assay: Binding affinity to wild-type human partial length PRKR (F247 to C551 residues) expressed in Escherichia coli BL21 at 1 uM by Kinomescan method relative to control
[5] = target: Casein kinase I isoform delta (Homo sapiens) (UniProt P48730); assay: Binding affinity to wild-type human full length CSNK1D (M1 to K409 residues) expressed in Escherichia coli BL21 at 1 uM by Kinomescan method relative to control; in short: as §1
[6] = target: Serine/threonine-protein kinase Nek6 (Homo sapiens) (UniProt Q9HC98); assay: Binding affinity to wild-type human full length NEK6 (M8 to T313 residues) expressed in Escherichia coli BL21 at 1 uM by Kinomescan method relative to control
In short: (§2)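 Kinome-wide competition binding panel run by an outside provider, with each compound tested at a single concentration. Activity is read against the kinase panel.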

[7] = target: Mitogen-activated protein kinase 13 (Homo sapiens) (UniProt O15264); assay: Binding affinity to wild-type human full length p38-delta (M1 to L365 residues) expressed in Escherichia coli BL21 at 1 uM by Kinomescan method relative to control; in short: as §2
[8] = target: 3-phosphoinositide-dependent protein kinase 1 (Homo sapiens) (UniProt O15530); assay: Binding affinity to wild-type human full length PDPK1 (M1 to Q556 residues) expressed in Escherichia coli BL21 at 1 uM by Kinomescan method relative to control; in short: as §2
[9] = target: Serine/threonine-protein kinase PAK 5 (Homo sapiens) (UniProt Q9P286); assay: Binding affinity to wild-type human partial length PAK7 (Y400 to H719 residues) expressed in Escherichia coli BL21 at 1 uM by Kinomescan method relative to control
[10] = target: Beta-adrenergic receptor kinase 1 (Homo sapiens) (UniProt P25098); assay: Binding affinity to wild-type human full length GRK2 (M1 to L689 residues) expressed in HEK293 cells at 1 uM by Kinomescan method relative to control; type: cell-based; in short: as §1
[11] = test system: Tyrosine-protein kinase ABL1 (Homo sapiens), P00519 [T315I]; assay: Binding affinity to human non-phosphorylated ABL1 T315I mutant (S229 to K512 residues) expressed in HEK293 cells at 1 uM by Kinomescan method relative to control; type: cell-based
[12] = target: Homeodomain-interacting protein kinase 3 (Homo sapiens) (UniProt Q9H422); assay: Binding affinity to wild-type human partial length HIPK3 (M153 to N562 residues) expressed in HEK293 cells at 1 uM by Kinomescan method relative to control; type: cell-based
[13] = target: RAC-alpha serine/threonine-protein kinase (Homo sapiens) (UniProt P31749); assay: Binding affinity to wild-type human partial length AKT1 expressed in Escherichia coli BL21 at 1 uM by Kinomescan method relative to control; in short: as §2
[14] = target: TGF-beta receptor type-1 (Homo sapiens) (UniProt P36897); assay: Binding affinity to wild-type human partial length TGFBR1 (D179 to M503 residues) expressed in Escherichia coli BL21 at 1 uM by Kinomescan method relative to control
[15] = target: Serine/threonine-protein kinase tousled-like 1 (Homo sapiens) (UniProt Q9UKI8); assay: Binding affinity to wild-type human partial length TLK1 (K447 to A754 residues) expressed in Escherichia coli BL21 at 1 uM by Kinomescan method relative to control
[16] = target: Myosin-IIIa (Homo sapiens) (UniProt Q8NEV4); assay: Binding affinity to wild-type human partial length MYO3A (M1 to K338 residues) expressed in Escherichia coli BL21 at 1 uM by Kinomescan method relative to control
[17] = target: Calcium/calmodulin-dependent protein kinase type IV (Homo sapiens) (UniProt Q16566); assay: Binding affinity to wild-type human partial length CAMK4 (A22 to A322 residues) expressed in Escherichia coli BL21 at 1 uM by Kinomescan method relative to control
[18] = target: Tyrosine-protein kinase ABL2 (Homo sapiens) (UniProt P42684); assay: Binding affinity to wild-type human ABL2 (A248 to G542 residues) expressed in Escherichia coli BL21 at 1 uM by Kinomescan method relative to control
[19] = target: Ribosomal protein S6 kinase alpha-3 (Homo sapiens) (UniProt P51812); assay: Binding affinity to wild-type human partial length C-terminal RSK3 kinase domain 2 (V403 to K700 residues) expressed in Escherichia coli BL21 at 1 uM by Kinomescan method relative to control
[20] = target: Aurora kinase B (Homo sapiens, UniProt Q96GD4); assay: Inhibition of Aurora B in human HCT116 cells assessed as reduction in histone H3 phosphorylation at S10 residues after 4 hrs by Western blot analysis; type: cell-based
In short: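 Cells were exposed to compound in dose-response for 4 h, then lysed for western blotting of histone H3 pS10. The cellular EC50 was derived from the dose-response curves. Three replicate experiments were run.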

[21] = test system: Phosphatidylinositol 4,5-bisphosphate 3-kinase catalytic subunit alpha isoform (Homo sapiens), P42336 [Q546K]; assay: Binding affinity to human partial length PIK3CA Q546K mutant (R108 to N1068 residues) expressed in HEK293 cells at 1 uM by Kinomescan method relative to control; type: cell-based
[22] = target: Serine/threonine-protein kinase Nek7 (Homo sapiens) (UniProt Q8TDX7); assay: Binding affinity to wild-type human full length NEK7 (M1 to S302 residues) expressed in Escherichia coli BL21 at 1 uM by Kinomescan method relative to control; in short: as §2
[23] = target: Ribosomal protein S6 kinase beta-1 (Homo sapiens) (UniProt P23443); assay: Binding affinity to wild-type human partial length S6K1 (M1 to S421 residues) expressed in HEK293 cells at 1 uM by Kinomescan method relative to control; type: cell-based
[24] = target: Mitogen-activated protein kinase kinase kinase 11 (Homo sapiens) (UniProt Q16584); assay: Binding affinity to wild-type human partial length MLK3 (I77 to W399 residues) expressed in Escherichia coli BL21 at 1 uM by Kinomescan method relative to control
[25] = target: Tyrosine-protein kinase Yes (Homo sapiens) (UniProt P07947); assay: Binding affinity to wild-type human partial length YES (T257 to L543 residues) expressed in Escherichia coli BL21 at 1 uM by Kinomescan method relative to control
Tyrosine-protein kinase Yes (Homo sapiens), sequence (P07947 2-543 limits assumed): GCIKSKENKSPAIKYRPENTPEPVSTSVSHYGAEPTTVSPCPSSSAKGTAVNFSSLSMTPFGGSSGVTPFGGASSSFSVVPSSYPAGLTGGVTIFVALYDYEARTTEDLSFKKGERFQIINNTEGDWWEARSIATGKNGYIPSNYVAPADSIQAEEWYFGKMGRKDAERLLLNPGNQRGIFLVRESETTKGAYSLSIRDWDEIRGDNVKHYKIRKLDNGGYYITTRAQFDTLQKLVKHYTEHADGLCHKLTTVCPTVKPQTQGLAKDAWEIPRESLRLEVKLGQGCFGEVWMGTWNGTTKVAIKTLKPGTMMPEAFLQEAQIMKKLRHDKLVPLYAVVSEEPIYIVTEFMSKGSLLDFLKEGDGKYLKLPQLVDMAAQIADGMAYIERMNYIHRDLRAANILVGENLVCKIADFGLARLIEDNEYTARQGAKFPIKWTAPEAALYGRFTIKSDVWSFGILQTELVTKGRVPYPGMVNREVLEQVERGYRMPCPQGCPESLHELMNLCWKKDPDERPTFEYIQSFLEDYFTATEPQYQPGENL

Casein kinase I isoform delta (Homo sapiens), sequence (P48730 whole entry, looked up, the tested form may be a part, canonical isoform): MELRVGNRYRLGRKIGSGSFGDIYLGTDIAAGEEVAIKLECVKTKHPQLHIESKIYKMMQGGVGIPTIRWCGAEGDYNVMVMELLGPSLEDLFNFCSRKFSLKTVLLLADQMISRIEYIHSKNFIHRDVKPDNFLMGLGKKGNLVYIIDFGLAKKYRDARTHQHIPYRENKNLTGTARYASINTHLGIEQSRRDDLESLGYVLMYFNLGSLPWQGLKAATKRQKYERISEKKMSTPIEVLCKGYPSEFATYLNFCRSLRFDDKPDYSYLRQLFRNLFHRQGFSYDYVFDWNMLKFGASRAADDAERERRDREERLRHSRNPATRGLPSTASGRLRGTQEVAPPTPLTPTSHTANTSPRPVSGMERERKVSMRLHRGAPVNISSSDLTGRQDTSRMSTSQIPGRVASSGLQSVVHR
Aurora kinase B, sequence (Q96GD4 whole entry): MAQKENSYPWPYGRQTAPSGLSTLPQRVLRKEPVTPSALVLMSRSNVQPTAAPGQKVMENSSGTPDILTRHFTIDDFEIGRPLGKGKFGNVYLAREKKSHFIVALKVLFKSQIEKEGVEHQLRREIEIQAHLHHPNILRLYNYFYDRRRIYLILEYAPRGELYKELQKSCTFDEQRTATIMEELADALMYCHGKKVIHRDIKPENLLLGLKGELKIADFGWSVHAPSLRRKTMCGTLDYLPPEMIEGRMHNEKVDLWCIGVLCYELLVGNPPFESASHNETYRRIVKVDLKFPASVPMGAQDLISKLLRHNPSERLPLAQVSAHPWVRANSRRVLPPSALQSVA
Calcium/calmodulin-dependent protein kinase type IV (Homo sapiens), sequence (Q16566 whole entry, the tested form may be a part): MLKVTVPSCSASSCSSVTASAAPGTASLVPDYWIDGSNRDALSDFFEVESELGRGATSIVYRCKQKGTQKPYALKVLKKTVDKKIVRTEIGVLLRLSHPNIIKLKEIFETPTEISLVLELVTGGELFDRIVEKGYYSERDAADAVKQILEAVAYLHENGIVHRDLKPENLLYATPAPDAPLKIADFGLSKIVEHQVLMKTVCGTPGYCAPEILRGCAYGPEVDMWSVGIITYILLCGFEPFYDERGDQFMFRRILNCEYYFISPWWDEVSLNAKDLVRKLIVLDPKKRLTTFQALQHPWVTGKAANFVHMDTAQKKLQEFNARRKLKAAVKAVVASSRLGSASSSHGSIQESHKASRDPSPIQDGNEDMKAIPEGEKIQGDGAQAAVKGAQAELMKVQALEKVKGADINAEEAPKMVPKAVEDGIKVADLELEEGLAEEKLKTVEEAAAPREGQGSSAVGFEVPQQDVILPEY
Interferon-induced, double-stranded RNA-activated protein kinase (Homo sapiens), sequence (P19525 whole entry, the tested form may be a part, canonical isoform): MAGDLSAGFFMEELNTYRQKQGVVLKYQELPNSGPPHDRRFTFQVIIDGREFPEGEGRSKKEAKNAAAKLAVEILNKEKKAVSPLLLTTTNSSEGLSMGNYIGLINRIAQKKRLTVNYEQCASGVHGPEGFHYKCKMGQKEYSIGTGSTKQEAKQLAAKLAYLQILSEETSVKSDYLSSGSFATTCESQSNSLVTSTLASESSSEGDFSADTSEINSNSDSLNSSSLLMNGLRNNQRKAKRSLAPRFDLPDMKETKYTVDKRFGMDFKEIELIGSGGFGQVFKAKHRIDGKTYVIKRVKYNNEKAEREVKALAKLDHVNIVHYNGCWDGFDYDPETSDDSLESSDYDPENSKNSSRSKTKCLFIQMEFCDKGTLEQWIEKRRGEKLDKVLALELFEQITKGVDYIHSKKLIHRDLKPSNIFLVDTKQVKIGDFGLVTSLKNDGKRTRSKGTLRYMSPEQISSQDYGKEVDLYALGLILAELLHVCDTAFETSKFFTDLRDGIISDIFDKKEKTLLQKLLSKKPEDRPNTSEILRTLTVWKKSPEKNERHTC
Homeodomain-interacting protein kinase 3 (Homo sapiens), sequence (Q9H422 whole entry, looked up, the tested form may be a part): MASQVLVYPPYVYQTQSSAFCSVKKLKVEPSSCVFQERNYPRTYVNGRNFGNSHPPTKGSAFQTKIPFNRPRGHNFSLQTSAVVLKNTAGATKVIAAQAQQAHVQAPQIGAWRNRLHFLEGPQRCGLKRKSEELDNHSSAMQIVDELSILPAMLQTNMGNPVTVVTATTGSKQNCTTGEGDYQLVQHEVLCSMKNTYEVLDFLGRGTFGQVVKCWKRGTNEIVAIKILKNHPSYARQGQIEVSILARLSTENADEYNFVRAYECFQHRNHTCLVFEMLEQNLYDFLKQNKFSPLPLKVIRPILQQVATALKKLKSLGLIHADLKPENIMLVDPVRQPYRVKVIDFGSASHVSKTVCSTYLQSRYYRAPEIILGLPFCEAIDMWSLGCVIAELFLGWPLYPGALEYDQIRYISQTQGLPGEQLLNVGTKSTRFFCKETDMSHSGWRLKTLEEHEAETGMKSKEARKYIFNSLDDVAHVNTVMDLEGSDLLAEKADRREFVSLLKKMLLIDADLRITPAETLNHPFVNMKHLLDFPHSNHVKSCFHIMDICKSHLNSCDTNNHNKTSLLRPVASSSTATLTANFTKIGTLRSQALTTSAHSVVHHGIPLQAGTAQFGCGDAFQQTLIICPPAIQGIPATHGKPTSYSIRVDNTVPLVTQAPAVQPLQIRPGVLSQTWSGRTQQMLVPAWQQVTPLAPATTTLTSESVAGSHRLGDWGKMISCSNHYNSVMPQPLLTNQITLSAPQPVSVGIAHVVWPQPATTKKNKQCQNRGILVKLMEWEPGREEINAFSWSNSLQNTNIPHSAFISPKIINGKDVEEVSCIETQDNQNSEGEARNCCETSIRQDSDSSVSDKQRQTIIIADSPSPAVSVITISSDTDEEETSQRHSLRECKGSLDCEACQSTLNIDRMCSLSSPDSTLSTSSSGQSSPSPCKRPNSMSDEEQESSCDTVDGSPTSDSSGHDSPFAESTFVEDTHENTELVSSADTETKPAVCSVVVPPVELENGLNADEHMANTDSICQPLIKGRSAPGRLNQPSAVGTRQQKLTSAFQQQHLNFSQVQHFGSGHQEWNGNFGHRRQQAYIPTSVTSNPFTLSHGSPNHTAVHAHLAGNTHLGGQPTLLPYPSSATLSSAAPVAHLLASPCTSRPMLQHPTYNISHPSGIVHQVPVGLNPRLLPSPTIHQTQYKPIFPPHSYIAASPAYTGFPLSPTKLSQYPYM
Mitogen-activated protein kinase 3 (Homo sapiens), sequence (P27361 whole entry, the tested form may be a part): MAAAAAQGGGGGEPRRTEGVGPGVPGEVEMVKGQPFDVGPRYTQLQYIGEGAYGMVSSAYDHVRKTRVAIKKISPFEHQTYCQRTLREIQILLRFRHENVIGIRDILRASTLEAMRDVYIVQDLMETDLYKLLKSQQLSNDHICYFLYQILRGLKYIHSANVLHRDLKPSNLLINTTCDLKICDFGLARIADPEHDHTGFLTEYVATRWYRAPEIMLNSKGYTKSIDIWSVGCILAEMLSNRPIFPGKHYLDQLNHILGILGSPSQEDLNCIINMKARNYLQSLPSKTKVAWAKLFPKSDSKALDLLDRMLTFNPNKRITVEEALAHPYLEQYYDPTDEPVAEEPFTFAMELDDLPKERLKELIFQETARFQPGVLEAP
Beta-adrenergic receptor kinase 1 (Homo sapiens), sequence (P25098 whole entry, the tested form may be a part): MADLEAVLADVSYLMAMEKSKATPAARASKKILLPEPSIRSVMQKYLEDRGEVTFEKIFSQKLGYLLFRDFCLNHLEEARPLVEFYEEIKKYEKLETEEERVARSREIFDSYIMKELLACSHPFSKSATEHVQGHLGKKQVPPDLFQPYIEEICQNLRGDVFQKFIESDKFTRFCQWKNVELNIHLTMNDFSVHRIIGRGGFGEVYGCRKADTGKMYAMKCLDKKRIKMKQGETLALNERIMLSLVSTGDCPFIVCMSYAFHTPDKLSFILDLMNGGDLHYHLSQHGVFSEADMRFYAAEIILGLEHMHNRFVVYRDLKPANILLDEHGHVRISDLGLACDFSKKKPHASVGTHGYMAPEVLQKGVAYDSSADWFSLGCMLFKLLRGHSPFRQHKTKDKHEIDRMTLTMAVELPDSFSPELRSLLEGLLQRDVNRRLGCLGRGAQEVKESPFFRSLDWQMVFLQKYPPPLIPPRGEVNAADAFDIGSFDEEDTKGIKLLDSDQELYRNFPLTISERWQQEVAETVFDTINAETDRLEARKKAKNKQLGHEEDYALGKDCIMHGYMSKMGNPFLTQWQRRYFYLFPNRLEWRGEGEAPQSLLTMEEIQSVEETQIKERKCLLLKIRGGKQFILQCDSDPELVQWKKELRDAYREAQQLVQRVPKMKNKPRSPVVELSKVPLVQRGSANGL
Serine/threonine-protein kinase Nek7 (Homo sapiens), sequence (Q8TDX7 whole entry, looked up, the tested form may be a part): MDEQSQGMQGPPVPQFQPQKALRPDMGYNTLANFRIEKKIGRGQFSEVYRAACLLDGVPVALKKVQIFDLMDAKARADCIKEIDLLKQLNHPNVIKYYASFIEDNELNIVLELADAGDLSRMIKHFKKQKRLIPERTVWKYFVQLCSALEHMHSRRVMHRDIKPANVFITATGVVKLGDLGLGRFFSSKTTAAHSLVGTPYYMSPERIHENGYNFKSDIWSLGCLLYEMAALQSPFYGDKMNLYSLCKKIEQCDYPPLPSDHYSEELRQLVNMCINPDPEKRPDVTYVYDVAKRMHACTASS

## CCC(=O)Nc1ccc(C(=O)Nc2ccc(Nc3ncc4c(n3)N(C)c3ccc(C)cc3C(=O)N4C)cc2)cc1
[1]
  Activity: 100%
[2]
  Activity: 100%
[3]
  Activity: 95%
[4]
  Activity: 100%
[5]
  Activity: 95%
[6]
  Activity: 96%
[7]
  Activity: 97%
[8]
  Activity: 96%
[9]
  Activity: 97%
[10]
  Activity: 90%
[11]
  Activity: 81%
[12]
  Activity: 67%
[13]
  Activity: 99%
[14]
  Activity: 97%
[15]
  Activity: 99%
[16]
  Activity: 96%
[17]
  Activity: 87%
[18]
  Activity: 78%
[19]
  Activity: 85%
[20]
  EC50: 11 nM
[21]
  Activity: 78%
[22]
  Activity: 95%
[23]
  Activity: 100%
[24]
  Activity: 95%
[25]
  Activity: 83%

## C=CC(=O)Nc1ccc(C(=O)Nc2ccc(Nc3ncc4c(n3)N(C)c3ccc(C)cc3C(=O)N4C)cc2)cc1
[1]
  Activity: 100%
[2]
  Activity: 92%
[3]
  Activity: 100%
[4]
  Activity: 90%
[5]
  Activity: 86%
[6]
  Activity: 98%
[7]
  Activity: 84%
[8]
  Activity: 100%
[9]
  Activity: 100%
[10]
  Activity: 100%
[11]
  Activity: 100%
[12]
  Activity: 95%
[13]
  Activity: 100%
[14]
  Activity: 89%
[15]
  Activity: 94%
[16]
  Activity: 94%
[17]
  Activity: 89%
[18]
  Activity: 95%
[19]
  Activity: 100%
[20]
  EC50: 7.1 nM
[21]
  Activity: 77%
[22]
  Activity: 100%
[23]
  Activity: 91%
[24]
  Activity: 83%
[25]
  Activity: 90%

— ChEMBL document CHEMBL4184148 (Bioorg Med Chem Lett, 2017)
